Experimental data of several laboratories.
Compare with care: the assays were run in different laboratories.
Organism: Micrococcus luteus
Observed: microbial growth

SMILES | test | test system | setting | MIC
CC1=NN(CNc2ccccn2)C(=O)C1=NNn1c(-c2ccccc2)nc2ccccc2c1=O | broth dilution |  | 24 h | 110 µM
C/C=C(\C)c1cc(OC(=O)c2c(C)c(Cl)c(O)c(Cl)c2O)c(C)c(O)c1C(=O)O | broth dilution | ML01 |  | 64 µg/mL
CC1=NN(CNC(=O)c2ccccn2)C(=O)C1=NNn1c(-c2ccccc2)nc2ccccc2c1=O | broth dilution |  | 24 h | 52 µM
O=C(O)CN1C(=O)/C(=C/c2ccc(-c3ccc(N(c4ccccc4)c4ccccc4)cc3)cc2)SC1=S | broth dilution | ATCC10240 |  | 0.98 µg/mL
CC(=O)NCN1N=C(C)C(=NNn2c(-c3ccccc3)nc3ccccc3c2=O)C1=O | broth dilution |  | 24 h | 59.9 µM
CC1(C)S[C@@H]2[C@H](NC(=O)[C@H](N)c3ccccc3)C(=O)N2[C@H]1C(=O)O | broth dilution | ML01 |  | 0.13 µg/mL
O=C1NC(=S)S/C1=C\c1ccc(-c2ccc(N(c3ccccc3)c3ccccc3)cc2)cc1 | broth dilution | ATCC10240 |  | 31.1 µg/mL
C/C=C(\C)c1cc(O)c(C)c(OC(=O)c2c(C)cc(O)c(Cl)c2O)c1 | broth dilution | ML01 |  | 4 µg/mL
O=C1NC(=S)N/C1=C\c1ccc(-c2ccc(N(c3ccccc3)c3ccccc3)cc2)c2ccccc12 | broth dilution | ATCC10240 |  | > 1000 µg/mL
CN(C)[C@@H]1C(O)=C(C(N)=O)C(=O)[C@@]2(O)C(O)=C3C(=O)c4c(O)cccc4[C@@](C)(O)[C@H]3C[C@@H]12 |  |  |  | 2 µg/mL
